# Published values of several laboratories.
# Lines come from different studies, so protocols differ. pIC50: −log10 of the molar value.
# Effect on: cell growth or viability
Structure (SMILES),cell line,method,time,quantity,value
CCN1CCN(c2ccc(Nc3cc(N(C)C(=O)Nc4c(Cl)c(OC)cc(OC)c4Cl)ncn3)cc2)CC1,RT-112,ATP luminescence,96 h,pIC50,7.93
CS(=O)(=Nc1ccc(Br)cc1)c1c[nH]c2ccccc12 (centres unmarked),C4-2,MTT,48 h,pIC50,< 4.40
CCN1C(=O)N(c2c(F)c(OC)cc(OC)c2F)Cc2cnc3[nH]c(CN4CCOCC4)cc3c21,KATO III,ATP luminescence,96 h,pIC50,8.83
Nc1c2c(nc3ccccc13)CCCC2O (centres unmarked),HN-6,,72 h,pIC50,< 4.70
CC(C)=CCC[C@](C)(O)[C@H]1CC[C@]2(C)[C@@H]1[C@H](O)C[C@@H]1[C@@]3(C)CC[C@H](O[C@@H]4O[C@H](CO)[C@@H](O)[C@H](O)[C@H]4O[C@@H]4O[C@H](CO)[C@@H](O)[C@H](O)[C@H]4O)C(C)(C)[C@@H]3CC[C@]12C,BEAS-2B,MTT,72 h,pIC50,< 4.00
C=C(C)C(=O)Nc1ccc(-c2c(-c3ccc(Oc4nccc(C)n4)c(F)c3)c3c(N)ncnc3n2C)cc1,RT-112,ATP luminescence,96 h,pIC50,6.67
O=C1c2cccc(O)c2C(=O)c2c(O)cc(CO)cc21,HK-2,MTT,24 h,pIC50,< 3.30
O=C1Nc2ccc(Cl)cc2[C@@](C#CC2CC2)(C(F)(F)F)O1,HN-6,,72 h,pIC50,4.73
O=C(O)c1cc(O)c2c(c1)C(=O)c1cccc(O[C@@H]3O[C@H](CO)[C@@H](O)[C@H](O)[C@H]3O)c1C2=O,HK-2,MTT,24 h,pIC50,< 3.30
COc1cc(Nc2nccc(-c3cnn4nc(OC)ccc34)n2)cc(C(F)(F)F)c1,RERF-LC-Ad2,ATP luminescence,,pIC50,6.44
N=C(N)c1ccc(N=Nc2c(O)ccc3cc(O)ccc23)cc1,MDA-MB-468,MTT,,pIC50,4.70
COc1ccc2c(C(=O)C(=O)NCCc3c[nH]c4ccccc34)c[nH]c2c1,C4-2,MTT,,pIC50,< 4.00
COc1ccc(CCN(C)CCc2ccc(OC)c(OC)c2)cc1OC,HN-6,,72 h,pIC50,< 4.70
O=C(CNC(=O)c1cccc2ccccc12)Nc1ccccc1Oc1cccc(O)c1,SK-N-DZ,,,pIC50,6.27
Cc1ccc(C(=O)Nc2ccc(Oc3cc4cnn(C)c4cc3-c3cn[nH]c3)c(F)c2)c(=O)n1-c1ccc(F)cc1,KATO III,ATP luminescence,,pIC50,6.45
CCN(CC)CCCCNc1ncc2cc(-c3cc(OC)cc(OC)c3)c(NC(=O)NC(C)(C)C)nc2n1,RT-112,MTT,5 days,pIC50,7.82
O=C(NCCc1c[nH]c2ccccc12)C(=O)c1c[nH]c2ccc(F)cc12,C4-2,MTT,,pIC50,< 4.00
CC(C)C(=O)SCCCCCCC(=O)Nc1nc(-c2ccccc2)cs1,HN-6,,72 h,pIC50,5.23
O=C1NC(=NCc2cccs2)S/C1=C\c1ccc2ncccc2c1,LOX IMVI,,,pIC50,5.36
CC1(C)[C@@H](O)CC[C@]2(C)[C@H]3C(=O)C=C4[C@@H]5C[C@@](C)(C(=O)O)CC[C@]5(C)CC[C@@]4(C)[C@]3(C)CC[C@@H]12,SGC-7901,MTT,48 h,pIC50,4.99
Nc1nc(Nc2ccccc2)nc2c1ncn2[C@@H]1O[C@H](CO)[C@@H](O)[C@H]1O,HN-6,,72 h,pIC50,< 4.70
COc1c(O)cc2c(c1O)C(=O)c1c(cc(C)c(O)c1OC)C2=O,HK-2,MTT,24 h,pIC50,< 3.30
CC(=O)CC(c1ccccc1)c1c(O)c2ccccc2oc1=O (centres unmarked),HN-6,,72 h,pIC50,< 4.70
CC1(C)CC[C@]2(C(=O)O)CC[C@]3(C)C(=CC[C@@H]4[C@@]5(C)CC[C@H](O)C(C)(C)[C@@H]5CC[C@]43C)[C@@H]2C1,SGC-7901,MTT,48 h,pIC50,4.28
COc1cccc2c1C(=O)c1c(O)c3c(c(O)c1C2=O)C[C@@](O)(C(=O)CO)C[C@@H]3O[C@H]1C[C@H](N)[C@H](O)[C@H](C)O1,KATO III,MTT,48 h,IC50,0.71 µg/mL
Nc1ccn([C@@H]2O[C@H](CO)[C@@H](O)C2(F)F)c(=O)n1,Panc 02.03,MTT,72 h,pIC50,6.42
CN(C)CC[C@@H](c1ccc(Cl)cc1)c1ccccn1,HN-6,,72 h,pIC50,< 4.70
CC(C)(C)C1=CC(=NNC(=O)c2cccnc2)C=C(C(C)(C)C)C1=O,human Fibroblast,resazurin,24 h,pIC50,< 4.00
CCCCCCNC(=O)n1cc(F)c(=O)[nH]c1=O,C6,MTT,72 h,pIC50,5.15
CCOc1ccc(C(=O)NN=C2C=C(C(C)(C)C)C(=O)C(C(C)(C)C)=C2)cc1,human Fibroblast,resazurin,24 h,pIC50,< 4.00
Nc1ccc(Cl)c[n+]1[Pt-2]([Cl])([Cl])[n+]1cc(Cl)ccc1N,BEAS-2B,MTT,48 h,pIC50,5.20
COC(=O)CN=c1scc(-c2ccccc2)n1-c1ccccc1[N+](=O)[O-],Panc 02.03,MTT,72 h,pIC50,< 4.00
COc1cccc2c1C(=O)c1c(O)c3c(c(O)c1C2=O)C[C@@](O)(C(=O)CO)C[C@@H]3O[C@H]1C[C@H](N)[C@H](O)[C@H](C)O1,A2058,WST-1,72 h,pIC50,7.40
COc1ccc(-c2nc(C(=O)Nc3nnc(-c4cc5ccccc5[nH]4)s3)cc3c2[nH]c2ccccc23)cc1,BEAS-2B,MTT,72 h,pIC50,4.15
CC(C)C[C@H](NC(=O)[C@H](Cc1ccccc1)NC(=O)c1cnccn1)B(O)O,A2058,ATP luminescence,,pIC50,7.89
COc1ccc(Oc2ccccc2NC(=O)CNC(=O)c2cccc3ccccc23)cc1,SK-N-DZ,,,pIC50,6.57
Clc1ccc2c(c1)N=C(N1CCNCC1)c1ccccc1N2,HN-6,,72 h,pIC50,< 4.70
Cc1c[nH]c(/C=C2\C(=O)Nc3ccccc32)c1CCC(=O)O,RT-112,MTT,5 days,pIC50,5.22
